How the values were obtained:
Assay type in all cases: functional, cell-based
A549 = assay: In vitro cytotoxicity against the A-549 (human lung carcinoma) neoplastic cell line
HT-29 = assay: In vitro cytotoxicity against the HT-29 (human colon carcinoma) neoplastic cell line
Summary of the method: (§1)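 In vitro assay adapted from Bergeron's method. P-388 was grown as a suspension culture of a mouse lymphoid neoplasm. A-549, HT-29 and MEL-28 were grown as monolayer cultures. Dose–response curves were constructed, and IC50 values (nM) were calculated from them.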

SK-MEL-28 = assay: In vitro cytotoxicity against MEL-28 (human malign melanoma) neoplastic cell line; summary of the method: as §1
P388 = assay: In vitro cytotoxicity against the P-388 (from DBA/2 mouse) neoplastic cell line; summary of the method: as §1

In the case of COc1cc([C@@H]2c3cc4c(cc3[C@@H](OC(=O)/C=C/c3ccccc3)[C@H]3COC(=O)[C@H]23)OCO4)cc(OC)c1OC, the IC50 (A549; Homo sapiens, A549) is reported as 184 nM, the IC50 (HT-29; Homo sapiens, HT-29) is reported as 184 nM and the IC50 (SK-MEL-28; Homo sapiens, SK-MEL-28) is reported as 184 nM. It also gave an IC50 (P388; Mus musculus, P388) of 184 nM.

With COc1cc([C@@H]2c3cc4c(cc3[C@H](OC(=O)/C=C/c3ccccc3)[C@H]3COC(=O)[C@H]23)OCO4)cc(OC)c1OC the IC50 (A549; Homo sapiens, A549) was 9180 nM, the IC50 (HT-29; Homo sapiens, HT-29) was 9180 nM and the IC50 (SK-MEL-28; Homo sapiens, SK-MEL-28) was 9180 nM. The IC50 (P388; Mus musculus, P388) was 4590 nM.

Work on COc1cc([C@@H]2c3cc4c(cc3[C@H](OC(=O)C3CC5C=CC3C5)[C@H]3COC(=O)[C@H]23)OCO4)cc(OC)c1OC (some centres undefined) yielded an IC50 (A549; a549) of 468 nM, an IC50 (HT-29; ht-29) of 468 nM and an IC50 (SK-MEL-28; sk-mel-28) of 468 nM. It also gave an IC50 (P388; p388) of 468 nM.

C=CC(=O)O[C@H]1c2cc3c(cc2[C@@H](c2cc(OC)c(OC)c(OC)c2)[C@@H]2C(=O)OC[C@@H]21)OCO3 showed an IC50 (A549; Homo sapiens, A549) of 53 nM, an IC50 (HT-29; Homo sapiens, HT-29) of 55 nM and an IC50 (SK-MEL-28; Homo sapiens, SK-MEL-28) of 53 nM. It also gave an IC50 (P388; Mus musculus, P388) of 55 nM.

For COc1cc([C@@H]2c3cc4c(cc3[C@H](OC(=O)Cc3ccccc3)[C@H]3COC(=O)[C@H]23)OCO4)cc(OC)c1OC, the IC50 (A549; Homo sapiens, A549) was 188 nM, the IC50 (HT-29; Homo sapiens, HT-29) was 188 nM and the IC50 (SK-MEL-28; Homo sapiens, SK-MEL-28) was 188 nM. For the same molecule, the IC50 (P388; Mus musculus, P388) was 188 nM.

In the case of COc1cc([C@@H]2c3cc4c(cc3[C@@H](O)[C@H]3COC(=O)[C@H]23)OCO4)cc(OC)c1OC [EPIPODOPHYLLOTOXIN], the IC50 (A549; Homo sapiens, A549) is reported as 6000 nM, the IC50 (HT-29; Homo sapiens, HT-29) is reported as 6000 nM and the IC50 (P388; Mus musculus, P388) is reported as 6000 nM.

Molecule C=CC(=O)O[C@@H]1c2cc3c(cc2[C@@H](c2cc(OC)c(OC)c(OC)c2)[C@H]2C(=O)OC[C@@H]21)OCO3 has an IC50 (A549; Homo sapiens, A549) of 213 nM, an IC50 (HT-29; Homo sapiens, HT-29) of 213 nM and an IC50 (SK-MEL-28; Homo sapiens, SK-MEL-28) of 213 nM. For the same molecule, the IC50 (P388; Mus musculus, P388) was 213 nM.

In the case of COc1cc([C@@H]2c3cc4c(cc3[C@@H](OC(=O)c3ccccc3)[C@H]3COC(=O)[C@H]23)OCO4)cc(OC)c1OC, the IC50 (A549; Homo sapiens, A549) is reported as 48 nM, the IC50 (HT-29; Homo sapiens, HT-29) is reported as 48 nM and the IC50 (SK-MEL-28; Homo sapiens, SK-MEL-28) is reported as 48 nM. The IC50 (P388; Mus musculus, P388) was 24 nM.

COc1cc([C@@H]2c3cc4c(cc3[C@@H](O[C@@H]3O[C@@H]5CO[C@@H](C)O[C@H]5[C@H](O)[C@H]3O)[C@H]3COC(=O)[C@H]23)OCO4)cc(OC)c1O [ETOPOSIDE] gave an IC50 (HT-29; Homo sapiens, HT-29) of 1700 nM, an IC50 (SK-MEL-28; Homo sapiens, SK-MEL-28) of 850 nM and an IC50 (P388; Mus musculus, P388) of 170 nM.

For COc1cc([C@@H]2c3cc4c(cc3[C@@H](OC(=O)CC3CC5CCC3C5)[C@H]3COC(=O)[C@H]23)OCO4)cc(OC)c1OC (some centres undefined), the IC50 (A549; Homo sapiens, A549) was 454 nM, the IC50 (HT-29; Homo sapiens, HT-29) was 454 nM and the IC50 (SK-MEL-28; Homo sapiens, SK-MEL-28) was 454 nM. The IC50 (P388; Mus musculus, P388) was 454 nM.

In the case of COc1cc([C@@H]2c3cc4c(cc3[C@H](O)[C@H]3COC(=O)[C@H]23)OCO4)cc(OC)c1OC [PODOFILOX], the IC50 (A549; Homo sapiens, A549) is reported as 2900 nM, the IC50 (HT-29; Homo sapiens, HT-29) is reported as 2900 nM and the IC50 (P388; Mus musculus, P388) is reported as 2900 nM.

In the case of COc1cc([C@@H]2c3cc4c(cc3[C@H](OC(=O)c3ccccc3)[C@H]3COC(=O)[C@H]23)OCO4)cc(OC)c1OC, the IC50 (A549; Homo sapiens, A549) is reported as 1930 nM, the IC50 (HT-29; Homo sapiens, HT-29) is reported as 1930 nM and the IC50 (SK-MEL-28; Homo sapiens, SK-MEL-28) is reported as 1930 nM. For the same molecule, the IC50 (P388; Mus musculus, P388) was 1930 nM.

With COc1cc([C@@H]2c3cc4c(cc3[C@@H](OC(=O)Cc3ccccc3)[C@H]3COC(=O)[C@H]23)OCO4)cc(OC)c1OC the IC50 (A549; Homo sapiens, A549) was 94 nM, the IC50 (HT-29; Homo sapiens, HT-29) was 94 nM and the IC50 (SK-MEL-28; Homo sapiens, SK-MEL-28) was 94 nM. For the same molecule, the IC50 (P388; Mus musculus, P388) was 47 nM.

With COc1cc([C@@H]2c3cc4c(cc3[C@H](OC(=O)C3CC5C=CC3C5)[C@H]3COC(=O)[C@@H]23)OCO4)cc(OC)c1OC (some centres undefined) the IC50 (A549; Homo sapiens, A549) was 19 nM, the IC50 (HT-29; Homo sapiens, HT-29) was 19 nM and the IC50 (SK-MEL-28; Homo sapiens, SK-MEL-28) was 19 nM. The IC50 (P388; Mus musculus, P388) was 19 nM.

COc1cc([C@@H]2c3cc4c(cc3[C@@H](O)[C@H]3COC(=O)[C@@H]23)OCO4)cc(OC)c1OC showed an IC50 (A549; Homo sapiens, A549) of 12 nM, an IC50 (HT-29; Homo sapiens, HT-29) of 24 nM and an IC50 (P388; Mus musculus, P388) of 12 nM.

Molecule COc1cc([C@@H]2c3cc4c(cc3[C@H](O)[C@H]3COC(=O)[C@@H]23)OCO4)cc(OC)c1OC [AXL-1717] has an IC50 (A549; Homo sapiens, A549) of 60 nM, an IC50 (HT-29; Homo sapiens, HT-29) of 60 nM and an IC50 (P388; Mus musculus, P388) of 60 nM.

C=CC(=O)O[C@H]1c2cc3c(cc2[C@@H](c2cc(OC)c(OC)c(OC)c2)[C@H]2C(=O)OC[C@@H]21)OCO3 showed an IC50 (A549; Homo sapiens, A549) of 213 nM, an IC50 (HT-29; Homo sapiens, HT-29) of 213 nM and an IC50 (SK-MEL-28; Homo sapiens, SK-MEL-28) of 213 nM. The IC50 (P388; Mus musculus, P388) was 213 nM.

For COc1cc([C@@H]2c3cc4c(cc3[C@@H](OC(=O)C3CC5C=CC3C5)[C@H]3COC(=O)[C@H]23)OCO4)cc(OC)c1OC (some centres undefined), the IC50 (A549; Homo sapiens, A549) was 1120 nM, the IC50 (HT-29; Homo sapiens, HT-29) was 1120 nM and the IC50 (SK-MEL-28; Homo sapiens, SK-MEL-28) was 1120 nM. The IC50 (P388; Mus musculus, P388) was 1120 nM.

Molecule CCCCCCC(=O)O[C@@H]1c2cc3c(cc2[C@@H](c2cc(OC)c(OC)c(OC)c2)[C@H]2C(=O)OC[C@@H]21)OCO3 has an IC50 (A549; Homo sapiens, A549) of 190 nM, an IC50 (HT-29; Homo sapiens, HT-29) of 190 nM and an IC50 (SK-MEL-28; Homo sapiens, SK-MEL-28) of 190 nM. The IC50 (P388; Mus musculus, P388) was 190 nM.

Molecule C=CC(=O)O[C@@H]1c2cc3c(cc2[C@@H](c2cc(OC)c(OC)c(OC)c2)[C@@H]2C(=O)OC[C@@H]21)OCO3 has an IC50 (A549; Homo sapiens, A549) of 21 nM, an IC50 (HT-29; Homo sapiens, HT-29) of 21 nM and an IC50 (SK-MEL-28; Homo sapiens, SK-MEL-28) of 21 nM. The IC50 (P388; Mus musculus, P388) was 21 nM.

Molecule COc1cc([C@@H]2c3cc4c(cc3C(OC(=O)C3CC5C=CC3C5)[C@H]3COC(=O)C23)OCO4)cc(OC)c1OC (single isomer, unassigned) has an IC50 (A549; a549) of 4 nM, an IC50 (HT-29; ht-29) of 4 nM and an IC50 (SK-MEL-28; sk-mel-28) of 4 nM. The IC50 (P388; p388) was 5 nM.
